The nature of series [1]: Relaxivity measurement of contrast agents. It counts as physicochemical. Conditions: 1.5 T, in water, 37 °C.
Series [2] relates to PC3 prostate tumor xenografts. Put plainly: In vivo MRI of PC3 tumor-bearing mice. On the set-up: species or system mouse. The note with it: T1-weighted 3D FLASH, 0.1 mmol/kg i.v., imaged at 10, 20 and 30 min, n = 5. In a few lines:
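Male athymic nude mice carried subcutaneous PC3 xenografts (100 µL of 4×10^7 cells/mL in Matrigel) and were imaged at 5–8 mm tumor diameter on a 1.0 T scanner. Agents in saline were given i.v. at 0.1 mmol/kg Gd3+, with a gadoteridol control. Images were taken pre-contrast and every 10 min to 30 min by axial T1 spin echo (TR 500 ms, TE 8.144 ms) and coronal 3D FLASH (TR 17.362 ms, TE 6 ms, 15°). CNR was the tumor/muscle ROI signal […] normalised to noise.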

Structures are written as SMILES.

For `CC(O)CN1CCN(CC(=O)[O-])CCN(CC(=O)[O-])CCN(CC(=O)[O-])CC1.[Gd+3]` (stereo not drawn) [Gd(HP-DO3A), gadoteridol], the r1 relaxivity in series [1] was determined as 2.9 mM⁻¹ s⁻¹. Besides, the “Time of peak CNR in PC3 tumors” value in series [2] worked out at 10 min.

Compound `O=C([O-])CN1CCN(CC(=O)[O-])CCN(CC(=O)O)CCN(CC(=O)[O-])CC1.[Gd+3]` [Gd-DOTA] came in with a r1 relaxivity in series [1] of 2.9 mM⁻¹ s⁻¹.
